Source: ChEMBL document CHEMBL2375264, “Potent naphthoquinones against antimony-sensitive and -resistant Leishmania parasites: synthesis of novel α- and nor-α-lapachone-based 1,2,3-triazoles by copper-catalyzed azide-alkyne cycloaddition” (Eur J Med Chem, 2013)

Key:
[1] = tested on: Leishmania infantum; assay: Ratio of potassium antimonyl tartrate IC50 to compound IC50 for antimony-sensitive Leishmania infantum MCAN/BR/2002/BH400 promastigote infected in Swiss mouse peritoneal macrophages; format: functional
[2] = Selectivity index, ratio of CC50 for Swiss mouse peritoneal macrophages to IC50 for antimony-resistant Leishmania infantum MCAN/BR/2002/BH400 promastigote; format: functional
Summary of the method: (§1)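 SI = CC50/IC50. CC50 comes from Swiss mouse peritoneal macrophages, harvested by lavage with cold RPMI-1640 lacking FBS. Cells seeded at 4.0 × 10⁶/mL, allowed to adhere 1 h, then washed free of non-adherent cells. Viability read by MTT (5 mg/mL stock, 4 h).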

[3] = Selectivity index, ratio of CC50 for Swiss mouse peritoneal macrophages to IC50 for antimony-resistant Leishmania amazonensis MHOM/BR/1989/BA199 promastigote; format: functional; summary of the method: as §1
[4] = Cytotoxicity against Swiss mouse peritoneal macrophages after 24 hrs by MTT assay; format: cell-based, Peritoneal macrophage cell
Summary of the method: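 Macrophages from peritoneal lavage of Swiss mice with cold FBS-free RPMI-1640. Cells seeded at 4.0 × 10⁶/mL, adhered 1 h, non-adherent cells washed off. Compounds were DMSO stocks diluted in medium over a concentration range, final DMSO ≤0.2%. Viability read by MTT (5 mg/mL solution, 4 h further incubation). CC50 taken as the 50% cytotoxic concentration.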

[5] = tested on: Leishmania infantum; assay: Antileishmanial activity against antimony-resistant Leishmania infantum MCAN/BR/2002/BH400 promastigote infected in Swiss mouse peritoneal macrophages after 72 hrs; format: functional, organism-based; conditions: MCAN/BR/2002/BH400, 72 h
Summary of the method: (§2)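 Promastigotes of Sb(III)-sensitive and -resistant lines (resistant to Sb(III) up to 2700), maintained at 25 °C, pH 7.0, in α-MEM with 10% heat-inactivated FBS, kanamycin, ampicillin, L-glutamine, hemin and biopterin. Drugs dissolved in DMSO, diluted in α-MEM across a concentration range, final DMSO ≤0.2%.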

[6] = Selectivity index, ratio of CC50 for Swiss mouse peritoneal macrophages to IC50 for antimony-sensitive Leishmania infantum MCAN/BR/2002/BH400 promastigote; format: functional
Summary of the method: (§3)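 SI = CC50 / IC50. CC50 is from Swiss mouse peritoneal macrophages, read by MTT after lavage and 1 h adherence. […] Promastigotes grown in α-MEM with 10% heat-inactivated FBS, hemin and biopterin, pH 7.0, 25 °C. DMSO ≤0.2% final. Triplicate.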

[7] = tested on: Leishmania amazonensis; assay: Antileishmanial activity against antimony-resistant Leishmania amazonensis MHOM/BR/1989/BA199 promastigote infected in Swiss mouse peritoneal macrophages after 72 hrs; format: functional, organism-based; conditions: MHOM/BR/1989/BA199, 72 h; summary of the method: as §2
[8] = tested on: Leishmania infantum; assay: Antileishmanial activity against antimony-sensitive Leishmania infantum MCAN/BR/2002/BH400 promastigote infected in Swiss mouse peritoneal macrophages after 72 hrs; format: functional, organism-based; conditions: MCAN/BR/2002/BH400, 72 h; summary of the method: as §2
[9] = Selectivity index, ratio of CC50 for Swiss mouse peritoneal macrophages to IC50 for antimony-sensitive Leishmania amazonensis MHOM/BR/1989/BA199 promastigote; format: functional; summary of the method: as §3
[10] = tested on: Leishmania amazonensis; assay: Ratio of potassium antimonyl tartrate IC50 to compound IC50 for antimony-sensitive Leishmania amazonensis MHOM/BR/1989/BA199 promastigote infected in Swiss mouse peritoneal macrophages; format: functional
[11] = tested on: Leishmania amazonensis; assay: Antileishmanial activity against antimony-sensitive Leishmania amazonensis MHOM/BR/1989/BA199 promastigote infected in Swiss mouse peritoneal macrophages after 72 hrs; format: functional, organism-based; conditions: MHOM/BR/1989/BA199, 72 h; summary of the method: as §2

Structure (SMILES)	Ratio IC50 [1]	Ratio CC50/IC50 [2]	Ratio CC50/IC50 [3]	CC50 at 24 h [4]	IC50 [5]	Ratio CC50/IC50 [6]	IC50 [7]	IC50 [8]	Ratio CC50/IC50 [9]	Ratio IC50 [10]	IC50 [11]
COc1ccc(-c2cn(C3C4=C(OC3(C)C)c3ccccc3C(=O)C4=O)nn2)cc1 (centres undefined)	15.5	0.81	1.75	4.36 µM	5.39 µM	0.78	2.49 µM	5.57 µM	1.13	23	3.87 µM
O=C1C=C(n2cc(-c3ccc(Br)cc3)nn2)C(=O)c2ccccc21	2	1.52	0.43	21.4 µM	14.1 µM	1.24	50.1 µM	17.2 µM	0.37	2.2	57.8 µM
O=C1C=C(n2cc(CO)nn2)C(=O)c2ccccc21	2	1.64	0.45	9.51 µM	5.8 µM	0.24	21.3 µM	39.1 µM	0.4	2.2	23.9 µM
Cc1ccc(-c2cn(C3C4=C(OC3(C)C)c3ccccc3C(=O)C4=O)nn2)cc1 (centres undefined)	15.5	1.07	0.95	3.31 µM	3.1 µM	0.98	3.49 µM	3.38 µM	0.87	23	3.8 µM
